Assay results published in paper PMC10843616 (European journal of medicinal chemistry, 2023).
Where two headings read alike, the source gives them in different places.

How the values were obtained:
[1] = target: tCatL (trypanosomal cathepsin-L) (Trypanosoma brucei rhodesiense, UniProt Q95PM0); experiment: tCatL inhibition assay; type: biochemical; conditions: at 10 μM after 1 hour
Method in brief: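 Recombinant tCatL was expressed in Pichia pastoris and purified. Inhibition was run by a previously published protocol, with E-64 as the positive control.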

[2] = system: Bloodstream forms of T. b. gambiense (130R); experiment: T. b. gambiense growth inhibition, resazurin assay; type: cell-based, Trypanosoma brucei gambiense; conditions: for SI (CC50/EC50), T.b.g: Hep G2 CC50 / T.b.g EC50
[3] = system: T. b. brucei AnTat1.1 trypomastigotes expressing Renilla luciferase; experiment: T. b. brucei acute infection mouse efficacy; type: in vivo, BALB/c mice; conditions: 5 consecutive days; for parasite growth in vivo, intraperitoneal: 100 mpk IP; for parasite growth in vivo, oral: 100 mpk oral gavage
[4] = system: Bloodstream forms of T. b. rhodesiense (STIB 900); experiment: T. b. rhodesiense growth inhibition, resazurin assay; type: cell-based, Trypanosoma brucei rhodesiense; conditions: for SI (CC50/EC50), T.b.r: Hep G2 CC50 / T.b.r EC50
[5] = system: T. b. rhodesiense STIB 900-luc; experiment: T. b. rhodesiense acute infection mouse efficacy; type: in vivo, NMRI mice; conditions: four days; for animals surviving to 60 days with no detectable parasitemia: oral
Method in brief: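 Female NMRI mice, five per group, were inoculated i.p. with 1 x 10^4 bloodstream-form STIB 900-luc. Oral gavage started day 3 post-infection for four consecutive days, in PBS with 0.5% hydroxyl-methylcellulose and 0.5% Tween 80. Three mice were infected-untreated controls. Parasitemia was tracked by whole-animal bioluminescence imaging after D-luciferin: twice weekly for two weeks after treatment, then weekly to day 60. Cure meant a day-60 signal not above background.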

[6] = Single-dose pharmacokinetics in mice; type: in vivo, mice (C57BL/6; conditions: male, C57BL/6, mouse, plasma, oral, 5 mg/kg
[7] = system: bloodstream forms of T. brucei brucei (strain 427); experiment: T. b. brucei growth inhibition, Alamar blue assay; type: cell-based, Trypanosoma brucei brucei; conditions: Hep G2 CC50 / T.b.b EC50
[8] = 25 mpk; ref as previously reported; cited from earlier work
[9] = system: T. b. rhodesiense; conditions: 100 mpk once a day; ref as previously reported; cited from earlier work
[10] = Human liver microsome stability; type: in vitro ADME; conditions: liver microsomes

In the case of CNC(=O)CCCNC(=O)c1cccs1 [Compound 18, N-[4-(methylamino)-4-oxobutyl]thiophene-2-carboxamide], the “Percentage inhibition of tCatL” value [1] is reported as “inactive”.
For CNC(=O)/C=C/CNC(=O)c1ccc([N+](=O)[O-])s1 [Compound 10, (E)-N-[4-(methylamino)-4-oxobut-2-en-1-yl]-5-nitrothiophene-2-carboxamide], the “SI (CC50/EC50), T.b.g” value [2] was > 576.92, the “parasite growth in vivo, intraperitoneal” value [3] was “suppressed parasite growth” and the “parasite growth in vivo, oral” value [3] was “suppressed parasite growth”. The “SI (CC50/EC50), T.b.r” value [4] was > 535.71, the EC90 ([4]; Trypanosoma brucei, RHODESIENSE|STIB900, read-out: EC90 for T. b. rhodesiense) was 210 nM and the “animals surviving to 60 days” value ([5]; 100 mpk b.i.d, orally) was 3 out of 5. The “animals surviving to 60 days with no detectable parasitemia” value ([5]; 200 mpk once daily) was 4 out of 5, the “animals surviving to 60 days with no detectable parasitemia” value ([5]; 200 mpk twice daily) was 4 out of 5 and the concentration at 2 h [6] was 720 nM. For the same compound, the “SI (CC50/EC50), T.b.b” value [7] was > 138.88.
For CC(C)C[C@H](NC(=O)[C@H]1O[C@@H]1C(=O)O)C(=O)NCCCCN=C(N)N [Compound E64, E-64, reference compound], the “Percentage inhibition of tCatL” value [1] was 100%.
For CSc1ccc(OCc2ncc([N+](=O)[O-])n2C)cc1 [fexinidazole], the half-life [8] is listed as 48 min and the “infected mice treated (cured)” value [9] is listed as 4 out of 4.
Compound Nc1nc(N)nc(Nc2ccc([As]3SCC(CO)S3)cc2)n1 (stereo not shown) [Melarsoprol, reference compound] has an EC50 ([2]; Trypanosoma brucei, GAMBIENSE, 68 h, read-out: T.b.g EC50, 130R, 68 h incubation) of 7 ± 3 nM.
For O=C(NC/C=C/S(=O)(=O)c1ccccc1)c1ccco1 [Compound 6, (E)-N-[3-(phenylsulfonyl)allyl]furan-2-carboxamide], the “SI (CC50/EC50), T.b.b” value [7] was 34.02.
With O=C(N[C@H](/C=C/S(=O)(=O)c1ccccc1)CCc1ccccc1)c1ccc([N+](=O)[O-])o1 [Compound 1] the half-life [10] was 10.8 min.
In the case of CNC(=O)CCCNC(=O)c1ccc([N+](=O)[O-])s1 [Compound 17, N-[4-(methylamino)-4-oxobutyl]-5-nitrothiophene-2-carboxamide], the “Percentage inhibition of tCatL” value [1] is reported as “inactive”.
For O=C(N[C@H](/C=C/S(=O)(=O)c1ccccc1)CCc1ccccc1)c1cc(Cl)c([N+](=O)[O-])[nH]1 [Compound 3, (S,E)-4-chloro-5-nitro-N-[5-phenyl-1-(phenylsulfonyl)pent-1-en-3-yl]-1H-pyrrole-2-carboxamide], the “SI (CC50/EC50), T.b.b” value [7] was >5.13.
With O=C(NC/C=C/S(=O)(=O)c1ccccc1)c1ccc([N+](=O)[O-])s1 [Compound 4, (E)-5-nitro-N-[3-(phenylsulfonyl)allyl]thiophene-2-carboxamide] the “SI (CC50/EC50), T.b.g” value [2] was 63.81, the “SI (CC50/EC50), T.b.r” value [4] was 33.47 and the “SI (CC50/EC50), T.b.b” value [7] was 3.21.
In the case of CS(=O)(=O)/C=C/CNC(=O)c1ccc([N+](=O)[O-])o1 [Compound 7, (E)-N-[3-(methylsulfonyl)allyl]-5-nitrofuran-2-carboxamide], the “parasite growth in vivo, intraperitoneal” value [3] is reported as “ineffective” and the “parasite growth in vivo, oral” value [3] is reported as “reduced parasitemia”.
With CS(=O)(=O)CCCNC(=O)c1cccs1 [Compound 16, N-[3-(methylsulfonyl)propyl]thiophene-2-carboxamide] the “Percentage inhibition of tCatL” value [1] was “inactive”.
In the case of CNC(=O)/C=C/CNC(=O)c1ccc([N+](=O)[O-])o1 [Compound 11, (E)-N-[4-(methylamino)-4-oxobut-2-en-1-yl]-5-nitrofuran-2-carboxamide], the “SI (CC50/EC50), T.b.g” value [2] is reported as > 159.57, the “SI (CC50/EC50), T.b.r” value [4] is reported as > 340.91 and the “SI (CC50/EC50), T.b.b” value [7] is reported as > 44.38.
